Assay results gathered from unrelated publications.
Each line is one published result; the experiments were not run side by side.
Effect on: cell growth or viability

CCCCC(=O)Nc1ccc(-c2ccc3ncn(CCCF)c(=O)c3c2)cn1 — IC50 (HCC827; CCK-8; 72 h): 92 nM
CN(C)CCNC(=O)c1ccc(-c2nc3ccc4[nH]ncc4c3c3c2CCCC3)cc1 — GI50 (HCC827; 72 h): 1040 nM
C[C@H](Nc1ccc2c(c1)OCCn1cc(N3C(=O)OC[C@H]3C(F)F)nc1-2)C(N)=O — EC50 (BFTC-909; ATP luminescence; 5 days): 342 nM
CN(C)CCNC(=O)c1ccc(-c2nc3ccc4[nH]ncc4c3c3c2CCCCC3)c(F)c1 — GI50 (HCC827; 72 h): 985 nM
O=C(Nc1ccc(-c2ccc3ncn(Cc4ccccc4)c(=O)c3c2)cn1)c1ccc(F)cc1 — IC50 (HCC827; CCK-8; 72 h): > 10000 nM
CN(C)CCNC(=O)c1ccc(-c2nc3ccc4[nH]ncc4c3c3c2CCCCC3)cc1 — GI50 (HCC827; 72 h): 3040 nM
CCCCC(=O)Nc1ccc(-c2ccc3ncn(CCF)c(=O)c3c2)cn1 — IC50 (HCC827; CCK-8; 72 h): 360 nM
Cc1nc(Nc2ncc(C(=O)Nc3c(C)cccc3Cl)s2)cc(N2CC[C@H](O)C2)n1 — inhibition (KU812; ATP luminescence; 10 µM, 72 h): 97%
Cc1nc(NC(=O)N2CCC[C@H]2C(N)=O)sc1-c1ccnc(C(C)(C)C(F)(F)F)c1 — EC50 (BFTC-909; ATP luminescence; 5 days): 5560 nM
